Here are results for seven compounds from ChEMBL document CHEMBL3232989, “First identification of boronic species as novel potential inhibitors of the Staphylococcus aureus NorA efflux pump” (J Med Chem, 2014).

≈ marks a conversion by molar mass, not a printed value. A value given as a limit tells only on which side of the number the result lay.

Data set [1] deals with T1, Quinolone resistance protein NorA (Staphylococcus aureus) (UniProt P0A0J7).
T1 sequence (whole entry): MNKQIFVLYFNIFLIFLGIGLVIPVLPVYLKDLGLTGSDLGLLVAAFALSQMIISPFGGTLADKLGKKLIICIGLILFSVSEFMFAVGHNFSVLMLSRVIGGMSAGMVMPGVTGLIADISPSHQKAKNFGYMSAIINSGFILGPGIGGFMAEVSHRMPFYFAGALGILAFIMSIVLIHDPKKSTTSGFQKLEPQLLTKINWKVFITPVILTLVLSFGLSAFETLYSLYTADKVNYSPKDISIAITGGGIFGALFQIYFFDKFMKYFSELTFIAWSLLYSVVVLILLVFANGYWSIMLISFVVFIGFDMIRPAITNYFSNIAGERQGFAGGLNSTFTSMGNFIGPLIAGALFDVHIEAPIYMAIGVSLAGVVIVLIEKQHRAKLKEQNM
The data set can be described thus: Inhibition of NorA in fluoroquinolone-resistant Staphylococcus aureus 1199B assessed as potentiation of 4 ug/ml of ciprofloxacin MIC at 100 ug/ml after 24 hrs by microdilution method. The essentials:
(§1)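 Combination with ciprofloxacin 4 μg/mL (MIC/4) against SA-1199B in MH broth microdilution, 10^6 CFU/mL, 24 h at 37 °C, read at 620 nm and visually. Compounds are first screened at 100 μg/mL; actives are 2-fold serially diluted. MMC4 is the lowest inhibitor concentration giving antibacterial activity with subinhibitory ciprofloxacin. Duplicates.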
A general note: Broth dilution looks for growth in wells or tubes with falling amounts of substance.

For data set [2], the system named is Staphylococcus aureus. Briefly: Toxicity in Staphylococcus aureus ATCC 25923 after 24 hrs by microdilution method. The class given is organism-based. An outline of the steps:
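Mueller–Hinton broth microdilution; inoculum from frozen culture grown 18 h at 37 °C, 10^6 CFU/mL per well. Compounds (10 mg/mL DMSO stock) in 2-fold serial dilutions, highest 128 mg/L, first screened at 100 μg/mL. MIC = complete growth inhibition after 24 h at 37 °C, read at 620 nm and visually; duplicate; ampicillin control.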

In data set [3] the test system is Staphylococcus aureus. The data set can be described thus: Toxicity in fluoroquinolone-resistant Staphylococcus aureus 1199B expressing NorA after 24 hrs by microdilution method. The class given is organism-based. The note with it: in vitro. An outline of the steps: (§2)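 Broth microdilution in Mueller–Hinton broth, 10^6 CFU/mL per well from an 18 h 37 °C culture. Compounds come from 10 mg/mL DMSO stocks as 2-fold serial dilutions, top 128 mg/L. Plates run 24 h at 37 °C and are read at 620 nm and visually. MIC is the lowest concentration with complete growth inhibition. Duplicates; 2-fold variance accepted.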

Data set [4] concerns Staphylococcus aureus subsp. aureus RN4220. Briefly: Inhibition of MsrA in macrolide-resistant Staphylococcus aureus RN4220 harboring pUL5054 assessed as potentiation of 4 ug/ml of […] erythromycin MIC after 24 hrs by microdilution method (reference value: […] ug/ml).
Data set [5] can be described thus: Cytotoxicity against human KB cells assessed growth inhibition at 10 uM after 72 hrs by MTS assay. The class given is cell-based. The note with it: read-out: GI. An outline of the steps: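 KB cells (from NCI) grown in DMEM with 10% FCS, penicillin-streptomycin, fungizone and glutamine, 37 °C, 5% CO2; compounds in DMSO added 24 h after plating (1% DMSO final, controls same). 72 h exposure, then MTS 3 h at 37 °C, absorbance at 490 nm; inhibition = (1 − OD490 treated/OD490 control)×100, triplicate experiments.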
For orientation: Formazan colour is commonly taken as a measure of viable cells.

The subject of data set [6] is Staphylococcus aureus. The data set can be described thus: Antibacterial activity against Staphylococcus aureus ATCC 25923 after 24 hrs by microdilution method. The class given is functional. Particulars: ATCC 25923, 24 h. An outline of the steps: as §2
Data set [7] has as its system Staphylococcus aureus. Briefly: Antibacterial activity against fluoroquinolone-resistant Staphylococcus aureus 1199B expressing NorA after 24 hrs by microdilution method. The class given is functional. The essentials: as §2
In data set [8] the test system is Staphylococcus aureus. Briefly: Toxicity in Staphylococcus aureus ATCC 25923 at 100 ug/ml after 24 hrs by microdilution method. The class given is organism-based. The essentials:
(§3)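 Single-point screen at 100 μg/mL of compound alone in MH broth microdilution, 10^6 CFU/mL, 24 h at 37 °C. Growth is read at 620 nm and visually, giving percent growth inhibition. Compounds inhibiting more than 90% then go to MIC determination. Duplicates.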

In data set [9] the test system is Staphylococcus aureus. The data set can be described thus: Toxicity in fluoroquinolone-resistant Staphylococcus aureus 1199B expressing NorA at 100 ug/ml after 24 hrs by microdilution method. The class given is organism-based. The essentials: as §3
The target of data set [10] is T1, Quinolone resistance protein NorA (Staphylococcus aureus). The data set can be described thus: Inhibition of NorA in fluoroquinolone-resistant Staphylococcus aureus 1199B assessed as potentiation of 4 ug/ml of ciprofloxacin MIC at 1 ug/ml after 24 hrs by microdilution method. The essentials:
as §1

In the case of `O=Cc1ccc(B(O)O)cc1C(F)(F)F`, the values for the Activity in [1] and in data set [4] were 16 µg/mL and 32 µg/mL, respectively. The MIC result is “>= 64 ug ml-1” in the data set with Staphylococcus aureus [2] and 32 µg/mL (≈ 147 µM) against Staphylococcus aureus [3]. In data set [5], the inhibition at 72 h, 10 µM came to 100%.

Consider `OB(O)c1ccccc1Oc1ccccc1`, for which the Activity in [1] and in data set [4] was 32 µg/mL in each case. In the data set with Staphylococcus aureus [3], this compound gave an MIC of 32 µg/mL (≈ 150 µM). The inhibition at 72 h, 10 µM in data set [5] stood at 10%.

On to `CC[C@H]1OC(=O)[C@H](C)[C@@H](O[C@H]2C[C@@](C)(OC)[C@@H](O)[C@H](C)O2)[C@H](C)[C@@H](O[C@@H]2O[C@H](C)C[C@H](N(C)C)[C@H]2O)[C@](C)(O)C[C@@H](C)C(=O)[C@H](C)[C@@H](O)[C@]1(C)O` [ERYTHROMYCIN], for which the values for the MIC against Staphylococcus aureus [6] and in the data set with Staphylococcus aureus [7] were 0.5 µg/mL (≈ 0.681 µM) and 128 µg/mL (≈ 174 µM), respectively.

On to `CC1(C)S[C@@H]2[C@H](NC(=O)[C@H](N)c3ccccc3)C(=O)N2[C@H]1C(=O)O` [AMPICILLIN], for which the values for the MIC against Staphylococcus aureus [6] and in the data set on Staphylococcus aureus [2] were 0.25 µg/mL (≈ 0.715 µM) and “>= 64 ug ml-1”, respectively.

As to `OB(O)c1ccc(OCc2ccccc2)nc1`, the Activity in data set [1] was 1 µg/mL. The “growth inhibition (GI)” value with Staphylococcus aureus [8] and in the data set with Staphylococcus aureus [9] was under 90% in each case. Moreover, the MIC entry in the data set on Staphylococcus aureus [2] is given as “>= 64 ug ml-1”. Moreover, in data set [10], the fold change (FC) was found to be 4. For the same compound, in data set [5], the inhibition at 72 h, 10 µM was found to be 2%.

On to `O=C(O)c1cn(C2CC2)c2cc(N3CCNCC3)c(F)cc2c1=O` [CIPROFLOXACIN], for which the values for the MIC in the data set on Staphylococcus aureus [6] and with Staphylococcus aureus [2] were 0.5 µg/mL (≈ 1.51 µM) and “>= 64 ug ml-1”, respectively.

Turning to `O=Cc1ccc(B(O)O)cc1Cl`, the Activity stood at 4 µg/mL in data set [1] and 32 µg/mL in [4]. The MIC result against Staphylococcus aureus [2] is “>= 64 ug ml-1”; in the data set on Staphylococcus aureus [3] it was 32 µg/mL (≈ 174 µM). For the same compound, in [5], the inhibition at 72 h, 10 µM turned out to be 100%.
